The structures appear in SMILES notation. Calls of active or inactive are those of the source. The rule behind the calls is not given here.

Format in all cases: functional
Experiment [1] concerns Salmonella typhi. Put plainly: Antimicrobial activity against Salmonella typhi at 1 mg/ml incubated for 20 to 30 mins followed by incubation for 24 hrs at 37 degC by agar plate method. As to conditions: Salmonella enterica subsp. enterica serovar Typhi. An outline of the steps:
(§1)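 Agar well diffusion on nutrient agar. Plates swabbed with 60 µL inoculum, 8 mm wells loaded with 100 µL sample at 1.0 mg/mL, streptomycin standard and control in separate wells. Plates held 20–30 min at 4 °C for diffusion, then 24 h at 37 °C. Zone diameter read in mm; triplicate.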

The nature of experiment [2]: Anti-inflammatory activity at 100 ug/ml using bovine serum albumin and egg albumin proteins incubated at 37 degC for 20 mins and then heated to 95 degC for 20 mins by UV-visible Spectrophotometry based protein denaturation method. An outline of the steps:
(§2)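 Albumin (bovine serum or egg) at 1% in 50 mM sodium phosphate buffer pH 6.4. Mixture is 0.1 ml test sample (1 mg/ml) plus 0.2 ml albumin, made to 5 ml with buffer. Held 37 °C for 20 min, then 95 °C for 20 min. Cooled to room temperature, turbidity read at 660 nm. % inhibition = (Abs control − Abs sample)/Abs control × 100. Triplicate, averaged.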

The test system of experiment [3] is Salmonella typhi. Put plainly: Antimicrobial activity against Salmonella typhi incubated for 12 to 16 hrs followed by plating in nutrient agar by tube dilution method. As to conditions: Salmonella enterica subsp. enterica serovar Typhi. An outline of the steps: (§3)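 After 12-16 h at 37 °C in tube dilution (500 to 1.9 µg/mL; 1 mL inoculum at OD 0.2), the culture from each tube was plated on nutrient agar. MBC is the concentration at which cells are completely killed.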

Another experiment concerns Staphylococcus aureus. Put plainly: Antimicrobial activity against Staphylococcus aureus at 1 mg/ml incubated for 20 to 30 mins followed by incubation for 24 hrs at 37 degC by agar plate method. An outline of the steps: (§4)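 Agar well diffusion on nutrient agar. Plates swabbed with 60 µL inoculum; 8 mm wells loaded with 100 µL of compound at 1.0 mg/mL. Held 20–30 min at 4 °C for diffusion, then 24 h at 37 °C. Inhibition zone diameter read in mm. Triplicate.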

In experiment [4] the test system is Micrococcus luteus. Put plainly: Antimicrobial activity against Micrococcus luteus incubated for 12 to 16 hrs followed by plating in nutrient agar by tube dilution method. The gist of the method:
(§5)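 Tube dilution, serial from 500 to 1.9 µg/mL, plus drug-free control tube. Each tube inoculated with 1 mL culture at OD 0.2, incubated 37 °C for 12–16 h. MIC is the lowest concentration with no growth by turbidity. MBC is found by plating each tube on nutrient agar: the lowest concentration at which all cells are killed.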

Experiment [5] concerns Micrococcus luteus. In words: Antimicrobial activity against Micrococcus luteus at 1 mg/ml incubated for 20 to 30 mins followed by incubation for 24 hrs at 37 degC by agar plate method. An outline of the steps:
as §4

Experiment [6] deals with Salmonella paratyphi. In words: Antimicrobial activity against Salmonella paratyphi incubated for 12 to 16 hrs followed by plating in nutrient agar by tube dilution method. To be noted: Salmonella enterica subsp. enterica serovar Paratyphi A. The gist of the method: as §3
A short description of experiment [7]: Anti-inflammatory activity using bovine serum albumin and egg albumin proteins incubated at 37 degC for 20 mins and then heated to 95 degC for 20 mins by UV-visible Spectrophotometry based protein denaturation method. An outline of the steps:
as §2

Experiment [8] deals with Salmonella paratyphi. In words: Antimicrobial activity against Salmonella paratyphi at 1 mg/ml incubated for 20 to 30 mins followed by incubation for 24 hrs at 37 degC by agar plate method. To be noted: Salmonella enterica subsp. enterica serovar Paratyphi A. The gist of the method: as §1
In experiment [9] the test system is Salmonella paratyphi. Put plainly: Antimicrobial activity against Salmonella paratyphi incubated for 12 to 16 hrs by tube dilution method. To be noted: Salmonella enterica subsp. enterica serovar Paratyphi A. An outline of the steps: (§6)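 Broth tube dilution, two-fold serial dilutions from 500 to 1.9 µg/mL plus a drug-free control tube. Each tube inoculated with 1 mL culture at OD 0.2 (~McFarland standard), 37 °C for 12-16 h. Turbidity compared with the control tube. MIC is the lowest concentration giving complete growth inhibition.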

The test system of experiment [10] is Micrococcus luteus. Put plainly: Antimicrobial activity against Micrococcus luteus incubated for 12 to 16 hrs by tube dilution method. An outline of the steps: as §5
Experiment [11] has as its system Salmonella typhi. Put plainly: Antimicrobial activity against Salmonella typhi incubated for 12 to 16 hrs by tube dilution method. To be noted: Salmonella enterica subsp. enterica serovar Typhi. The gist of the method:
as §6

The nature of experiment [12]: Anti-inflammatory activity at 50 ug/ml using bovine serum albumin and egg albumin proteins incubated at 37 degC for 20 mins and then heated to 95 degC for 20 mins by UV-visible Spectrophotometry based protein denaturation method. The gist of the method: as §2

Consider `Fc1ccc(-c2cn(Cc3cn(-c4ccccc4)nc3-c3ccccc3)nn2)cc1`, for which the “diameter of the inhibition zone (DIZ)” value in the experiment on Salmonella typhi [1], with Staphylococcus aureus, with Micrococcus luteus [5] and in the experiment with Salmonella paratyphi [8] was “inactive” each time. Further, the inhibition result in [2] and in experiment [12] was “inactive” throughout. The MBC result in the experiment on Salmonella typhi [3], in the experiment on Micrococcus luteus [4] and with Salmonella paratyphi [6] was “inactive” throughout. The IC50 result in experiment [7] was “Not Active”. The MIC entry with Salmonella paratyphi [9], with Micrococcus luteus [10] and in the experiment on Salmonella typhi [11] was “inactive” throughout.
As to `CCOC(=O)c1nnn(Cc2cn(-c3ccccc3)nc2-c2ccc(C)cc2)c1C(=O)OCC`, the “diameter of the inhibition zone (DIZ)” value in the experiment on Salmonella typhi [1], in the experiment on Staphylococcus aureus, in the experiment on Micrococcus luteus [5] and in the experiment on Salmonella paratyphi [8] was “inactive” each time. In addition, the inhibition result in experiment [2] and in experiment [12] was “inactive” throughout. The MBC result with Salmonella typhi [3], with Micrococcus luteus [4] and in the experiment with Salmonella paratyphi [6] was “inactive” throughout. Moreover, the IC50 result in experiment [7] is on record as “Not Active”. Besides, the MIC result with Salmonella paratyphi [9], in the experiment on Micrococcus luteus [10] and with Salmonella typhi [11] was “inactive” in each case.
With `COc1ccc(-c2nn(-c3ccccc3)cc2Cn2cc(-c3ccccc3)nn2)cc1`, the “diameter of the inhibition zone (DIZ)” value in the experiment on Salmonella typhi [1], in the experiment on Staphylococcus aureus, in the experiment on Micrococcus luteus [5] and with Salmonella paratyphi [8] was “inactive” in each case. Besides, the inhibition entry in experiment [2] and in experiment [12] was “inactive” each time. For the same molecule, the MBC entry in the experiment on Salmonella typhi [3], with Micrococcus luteus [4] and with Salmonella paratyphi [6] was “inactive” in each case. In addition, the IC50 result in experiment [7] is reported as “Not Active”. Besides, the MIC result in the experiment with Salmonella paratyphi [9], in the experiment with Micrococcus luteus [10] and in the experiment on Salmonella typhi [11] was “inactive” each time.
Take `Cc1ccc(-c2nn(-c3ccccc3)cc2CN=[N+]=[N-])cc1`: the “diameter of the inhibition zone (DIZ)” value with Salmonella typhi [1], in the experiment on Staphylococcus aureus, in the experiment on Micrococcus luteus [5] and with Salmonella paratyphi [8] was “inactive” each time. Moreover, the inhibition result in [2] and in experiment [12] was “inactive” throughout. The MBC entry in the experiment on Salmonella typhi [3], in the experiment on Micrococcus luteus [4] and in the experiment with Salmonella paratyphi [6] was “inactive” throughout. The IC50 entry in experiment [7] is given as “Not Active”. For the same molecule, the MIC entry in the experiment with Salmonella paratyphi [9], in the experiment with Micrococcus luteus [10] and in the experiment with Salmonella typhi [11] was “inactive” each time.
As to `COc1ccc(-c2cn(Cc3cn(-c4ccccc4)nc3-c3ccccc3)nn2)cc1`, the “diameter of the inhibition zone (DIZ)” value in the experiment with Salmonella typhi [1], in the experiment with Staphylococcus aureus, in the experiment on Micrococcus luteus [5] and in the experiment with Salmonella paratyphi [8] was “inactive” in each case. Moreover, the inhibition entry in experiment [2] and in [12] was “inactive” each time. Further, the MBC result with Salmonella typhi [3], in the experiment with Micrococcus luteus [4] and in the experiment on Salmonella paratyphi [6] was “inactive” in each case. For the same molecule, the IC50 entry in experiment [7] is listed as “Not Active”. For the same molecule, the MIC result in the experiment with Salmonella paratyphi [9], in the experiment with Micrococcus luteus [10] and in the experiment on Salmonella typhi [11] was “inactive” each time.
For the molecule `CCOC(=O)c1nnn(Cc2cn(-c3ccccc3)nc2-c2ccc(OC)cc2)c1C(=O)OCC`, the “diameter of the inhibition zone (DIZ)” value with Salmonella typhi [1], in the experiment on Staphylococcus aureus, with Micrococcus luteus [5] and with Salmonella paratyphi [8] was “inactive” in each case. For the same molecule, the inhibition result in experiment [2] and in [12] was “inactive” throughout. Moreover, the MBC entry in the experiment on Salmonella typhi [3], in the experiment with Micrococcus luteus [4] and in the experiment on Salmonella paratyphi [6] was “inactive” each time. Moreover, the IC50 entry in [7] is given as “Not Active”. For the same molecule, the MIC result with Salmonella paratyphi [9], in the experiment with Micrococcus luteus [10] and in the experiment with Salmonella typhi [11] was “inactive” in each case.
On to `Cc1ccc(-n2cc(CN=[N+]=[N-])c(-c3ccccc3)n2)cc1C`, for which the “diameter of the inhibition zone (DIZ)” value in the experiment with Salmonella typhi [1], in the experiment with Staphylococcus aureus, in the experiment with Micrococcus luteus [5] and in the experiment with Salmonella paratyphi [8] was “inactive” in each case. Further, the inhibition result in experiment [2] and in experiment [12] was “inactive” each time. Also, the MBC entry with Salmonella typhi [3], with Micrococcus luteus [4] and in the experiment on Salmonella paratyphi [6] was “inactive” in each case. The IC50 result in experiment [7] is on record as “Not Active”. In addition, the MIC result with Salmonella paratyphi [9], with Micrococcus luteus [10] and in the experiment with Salmonella typhi [11] was “inactive” throughout.
As to `[N-]=[N+]=NCc1cn(-c2ccc(Cl)cc2)nc1-c1ccccc1`, the “diameter of the inhibition zone (DIZ)” value in the experiment with Salmonella typhi [1], in the experiment with Staphylococcus aureus, with Micrococcus luteus [5] and with Salmonella paratyphi [8] was “inactive” throughout. Besides, the inhibition result in experiment [2] and in [12] was “inactive” in each case. Besides, the MBC entry with Salmonella typhi [3], with Micrococcus luteus [4] and in the experiment with Salmonella paratyphi [6] was “inactive” in each case. For the same molecule, the IC50 entry in experiment [7] is listed as “Not Active”. Moreover, the MIC entry in the experiment on Salmonella paratyphi [9], with Micrococcus luteus [10] and in the experiment on Salmonella typhi [11] was “inactive” in each case.
As for `COc1ccc(-c2nn(-c3ccccc3)cc2CN=[N+]=[N-])cc1`, the “diameter of the inhibition zone (DIZ)” value in the experiment with Salmonella typhi [1], in the experiment on Staphylococcus aureus, in the experiment with Micrococcus luteus [5] and in the experiment with Salmonella paratyphi [8] was “inactive” each time. In addition, the inhibition entry in experiment [2] and in experiment [12] was “inactive” in each case. Moreover, the MBC entry in the experiment on Salmonella typhi [3], with Micrococcus luteus [4] and with Salmonella paratyphi [6] was “inactive” throughout. In experiment [7], the IC50 entry is given as “Not Active”. Also, the MIC entry in the experiment with Salmonella paratyphi [9], with Micrococcus luteus [10] and in the experiment on Salmonella typhi [11] was “inactive” in each case.
Consider `COC(=O)c1nnn(Cc2cn(-c3ccccc3)nc2-c2ccccc2)c1C(=O)OC`, for which the “diameter of the inhibition zone (DIZ)” value with Salmonella typhi [1], in the experiment on Staphylococcus aureus, in the experiment on Micrococcus luteus [5] and in the experiment on Salmonella paratyphi [8] was “inactive” throughout. Also, the inhibition entry in experiment [2] and in experiment [12] was “inactive” each time. The MBC result in the experiment on Salmonella typhi [3], with Micrococcus luteus [4] and in the experiment with Salmonella paratyphi [6] was “inactive” in each case. Moreover, the IC50 result in [7] is on record as “Not Active”. Further, the MIC result in the experiment with Salmonella paratyphi [9], with Micrococcus luteus [10] and in the experiment on Salmonella typhi [11] was “inactive” in each case.
Take `CCOC(=O)c1nnn(Cc2cn(-c3ccc(Cl)cc3)nc2-c2ccccc2)c1C(=O)OCC`: the “diameter of the inhibition zone (DIZ)” value in the experiment with Salmonella typhi [1], in the experiment on Staphylococcus aureus, in the experiment with Micrococcus luteus [5] and in the experiment with Salmonella paratyphi [8] was “inactive” in each case. The inhibition entry in [2] and in experiment [12] was “inactive” throughout. Also, the MBC result in the experiment on Salmonella typhi [3], in the experiment on Micrococcus luteus [4] and in the experiment on Salmonella paratyphi [6] was “inactive” each time. Further, the IC50 entry in experiment [7] is “Not Active”. The MIC result with Salmonella paratyphi [9], in the experiment with Micrococcus luteus [10] and with Salmonella typhi [11] was “inactive” throughout.

The values above are taken from ChEMBL document CHEMBL4177578, “Synthesis, pharmacological activities and molecular docking studies of pyrazolyltriazoles as anti-bacterial and anti-inflammatory agents” (Bioorg Med Chem, 2017).
